The test system of data set [1] is Plasmodium yoelii. The data set is described as follows: Inhibition of beta hematin formation in Plasmodium yoelii infected swiss mouse RBC after 16 hrs. Type of data set: functional, organism-based. In outline: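 Source material was plasma from male Swiss mice (15–20 g) inoculated with 1 × 10⁵ P. yoelii-infected RBCs. Blood was taken by cardiac puncture at 50% parasitemia into 2.0% citrate and centrifuged. The 1.0 mL mix held 100 mM sodium acetate pH 5.1, plasma, hemin substrate and compound at […]. It ran in triplicate for 16 h at 37 °C with rotary shaking. The washed β-hematin pellet was dissolved in NaOH and read at 400 nm. IC50 came from nonlinear regression.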

Data set [2] has as its system Plasmodium falciparum. The data set is described as follows: Antimalarial activity against chloroquine-susceptible Plasmodium falciparum 3D7 after 72 hrs by SYBR Green-I based fluorescence assay. Type of data set: functional, organism-based. The following applies: 3D7, 72 h. In outline: (§1)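 Asynchronous culture (>80% rings), 1.0% parasitized cell suspension at 0.8% parasitaemia, exposed to twofold serial dilutions of compound (DMSO stock 5 mg/mL). Incubated 72 h at 37 °C under 5% CO₂ in air. Lysis buffer with SYBR Green I added, then 1 h at 37 °C. Fluorescence read at 485/530 nm. IC₅₀ from logit regression of dose-response curves. Mean of three experiments in triplicate.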

The subject of data set [3] is Plasmodium falciparum. As to the kind of experiment: Antimalarial activity against chloroquine-resistant Plasmodium falciparum K1 after 72 hrs by SYBR Green-I based fluorescence assay. Type of data set: functional, organism-based. The method in brief:
as §1

Data set [4] can be described thus: Selectivity index, ratio of IC50 for african green monkey Vero cells to IC50 for Plasmodium falciparum. The class given is toxicity, cell-based. To be noted: read-out: Ratio IC50. The method in brief:
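SI = CC50/IC50. CC50 was measured in Vero monkey kidney cells (C1008) by MTT after 72 h exposure to compound dilutions, using nonlinear regression. IC50 came from a 72 h SYBR Green I fluorescence assay in P. falciparum (1.0% parasitized cells, 0.8% parasitaemia, mostly ring stages, 37 °C, 5% CO2). Those values came from logit regression.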

Data set [5] can be described thus: Inhibition of hydrogen peroxide-mediated hemin decomposition assessed as remaining hemin level at 20 uM after 30 mins by […] (reference value: 43%). The class given is functional. The method in brief: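 Hemin (in 0.1 N NaOH) was mixed with BSA in 0.2 M sodium acetate pH 5.1 and compound, then equilibrated for 10 min at room temperature. The reaction was started with 20 mM H2O2 and ran 30 min at room temperature. Read-out was the decrease in Soret absorbance at 405 nm, reported as % hemin remaining. Controls used water instead of H2O2. Data are the mean of three experiments in triplicate.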

Setting [6] is: Plasmodium falciparum, K1, 72 h, read-out: IC50.

Structures are written as SMILES. In brackets after ≈: the same amount, converted by molar mass.

With `COc1ccc(/C=C(\Oc2ccc(/C=N/Nc3ccnc4cc(Cl)ccc34)cc2)C(=O)c2ccc(Cl)cc2)c(OC)c1OC`, the IC50 in data set [1] was determined as 3.52 µg/mL (≈ 5.6 µM); in data set [2] it was 124 nM; in data set [3] (setting [6]) it was 82.9 nM. In addition, the selectivity ratio in data set [4] stood at 837. In addition, the Activity in data set [5] turned out to be 63%.
With `O=C(/C(=C/c1ccc(F)cc1)Oc1ccc(/C=N/Nc2ccnc3cc(Cl)ccc23)cc1)c1ccc(Cl)cc1`, the IC50 was determined as 15.6 µg/mL (≈ 28 µM) in data set [1], 29.1 nM in data set [2] and 102 nM in data set [3] (setting [6]). For the same compound, the selectivity ratio in data set [4] came to 6200.
For the compound `O=C(/C(=C/c1ccoc1)Oc1ccc(/C=N/Nc2ccnc3cc(Cl)ccc23)cc1)c1ccc(Cl)cc1`, the IC50 in data set [1] came out at 3.74 µg/mL (≈ 7.08 µM); in data set [2], 57.3 nM; in data set [3] (setting [6]), 115 nM. In addition, in data set [4], the selectivity ratio came to 962. Also, the Activity in data set [5] was determined as 53%.
With `COc1cc(OC)c(OC)cc1/C=C(\Oc1ccc(/C=N/Nc2ccnc3cc(Cl)ccc23)cc1)C(=O)c1ccc(Cl)cc1`, the IC50 in data set [1] is 10.6 µg/mL (≈ 16.9 µM); in data set [2], 90.5 nM; in data set [3] (setting [6]), 89.5 nM. Further, the selectivity ratio in data set [4] is 728.
As to `O=C(/C(=C/c1ccc([N+](=O)[O-])cc1)Oc1ccc(/C=N/Nc2ccnc3cc(Cl)ccc23)cc1)c1ccc(Cl)cc1`, the IC50 in data set [1] was 12.8 µg/mL (≈ 21.9 µM); in data set [2], greater than 500 nM; in data set [3], “Not Active”.
Consider `O=C(/C(=C/c1ccc(Cl)cc1Cl)Oc1ccc(/C=N/Nc2ccnc3cc(Cl)ccc23)cc1)c1ccc(Cl)cc1`, for which the IC50 in data set [1] is 5.91 µg/mL (≈ 9.73 µM); in data set [2], 295 nM; in data set [3] it was “Not Active”. Moreover, in data set [4], the selectivity ratio came to 560.
For `O=C(/C(=C/c1ccc(Cl)cc1)Oc1ccc(/C=N/Nc2ccnc3cc(Cl)ccc23)cc1)c1ccc(Cl)cc1`, the IC50 in data set [1] was determined as 8.38 µg/mL (≈ 14.6 µM); in data set [2], 145 nM; in data set [3] (setting [6]), 199 nM. Besides, the selectivity ratio in data set [4] is 1210.
On to `CCN(CC)CCCC(C)Nc1ccnc2cc(Cl)ccc12` (configuration not stated) [CHLOROQUINE], for which, in data set [1], the IC50 was found to be 3.75 µg/mL (≈ 11.7 µM). Also, the Activity in data set [5] was 65%.
`O=C(/C(=C/c1ccc(F)cc1F)Oc1ccc(/C=N/Nc2ccnc3cc(Cl)ccc23)cc1)c1ccc(Cl)cc1`: the IC50 in data set [2] was 139 nM; in data set [3] (setting [6]), 170 nM. Also, the selectivity ratio in data set [4] came to 1040.
`O=C(/C(=C/c1cccc([N+](=O)[O-])c1)Oc1ccc(/C=N/Nc2ccnc3cc(Cl)ccc23)cc1)c1ccc(Cl)cc1`: the IC50 in data set [1] came out at 5.72 µg/mL (≈ 9.8 µM); in data set [2], 128 nM; in data set [3] (setting [6]), 315 nM. Also, in data set [4], the selectivity ratio worked out at 1340.
As to `COc1ccc(/C=C(\Oc2ccc(/C=N/Nc3ccnc4cc(Cl)ccc34)cc2)C(=O)c2ccc(Cl)cc2)cc1`, the IC50 in data set [1] was 17.6 µg/mL (≈ 31 µM); in data set [2], 48.1 nM; in data set [3] (setting [6]) it was 96.9 nM. Besides, the selectivity ratio in data set [4] was found to be 2050.
Regarding `O=C(COc1ccc(/C=N/Nc2ccnc3cc(Cl)ccc23)cc1)c1ccc(Cl)cc1`, the IC50 in data set [1] was 16.4 µg/mL (≈ 36.4 µM); in data set [2], 36.7 nM; in data set [3] (setting [6]) it was 126 nM. Further, the selectivity ratio in data set [4] was determined as 800.
As to `COc1cc(/C=C(\Oc2ccc(/C=N/Nc3ccnc4cc(Cl)ccc34)cc2)C(=O)c2ccc(Cl)cc2)cc(OC)c1OC`, the IC50 is 10.8 µg/mL (≈ 17.2 µM) in data set [1], 95.3 nM in data set [2] and 123 nM in data set [3] (setting [6]). Moreover, the selectivity ratio in data set [4] was determined as 970.
For `O=C(/C(=C/c1ccccc1)Oc1ccc(/C=N/Nc2ccnc3cc(Cl)ccc23)cc1)c1ccc(Cl)cc1`, the IC50 was 5.66 µg/mL (≈ 10.5 µM) in data set [1], 78.8 nM in data set [2] and 110 nM in data set [3] (setting [6]). Further, the selectivity ratio in data set [4] turned out to be 2360.
Turning to `COc1ccc(/C=C(\Oc2ccc(/C=N/Nc3ccnc4cc(Cl)ccc34)cc2)C(=O)c2ccc(Cl)cc2)cc1OC`, the IC50 turned out to be 3.46 µg/mL (≈ 5.78 µM) in data set [1], 84 nM in data set [2] and 97.8 nM in data set [3] (setting [6]). Moreover, the selectivity ratio in data set [4] came to 1440. For the same compound, in data set [5], the Activity was 59%.
Regarding `COc1ccc(OC)c(/C=C(\Oc2ccc(/C=N/Nc3ccnc4cc(Cl)ccc34)cc2)C(=O)c2ccc(Cl)cc2)c1`, the IC50 in data set [1] was 25 µg/mL (≈ 41.8 µM); in data set [2] it was 250 nM; in data set [3] (setting [6]), 125 nM. Also, in data set [4], the selectivity ratio was found to be 669.
Consider `Cc1ccc(/C=C(\Oc2ccc(/C=N/Nc3ccnc4cc(Cl)ccc34)cc2)C(=O)c2ccc(Cl)cc2)cc1`, for which the figures for the IC50 in data set [1], in data set [2] and in data set [3] (setting [6]) were 5.58 µg/mL (≈ 10.1 µM), 112 nM and 97.9 nM, respectively. The selectivity ratio in data set [4] amounted to 1620.

The values above are taken from ChEMBL document CHEMBL2062381, “Synthesis and in vitro evaluation of new chloroquine-chalcone hybrids against chloroquine-resistant strain of Plasmodium falciparum” (Bioorg Med Chem Lett, 2012).
